Laboratory results reported in ChEMBL document CHEMBL1121989, “Amino acid amide derivatives of 2-[3-(aminomethyl)-4H-1,2,4-triazol-4-yl]benzophenones, a novel class of annelated peptidoaminobenzophenones” (1982).

Columns and labels:
Type in all cases: functional
Mus musculus [1] = organism: Mus musculus; test: Sedative activity was determined by measuring the inhibition of spontaneous motor activity
Mus musculus [2] = organism: Mus musculus; test: Sedative activity was determined by measuring the loss of the righting reflux induced by chlorprothixene in mice
Summary of the method: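 Male albino DS mice (20-24 g), ten per group, given oral test drug (arabic gum suspension) combined with chlorprothixene 2 mg/kg ip; samples estimated 60 min after dosing.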

Mus musculus [3] = organism: Mus musculus; test: Sedative activity was determined by measuring the loss of the righting reflux induced by thiopental sodium in mice
Summary of the method: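 Male albino DS mice (20-24 g), ten per group, pretreated orally (arabic gum suspension), then given thiopental sodium 35 mg/kg iv. ED50 = dose producing 50% increase in duration of anesthesia, by regression analysis.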

Mus musculus [4] = organism: Mus musculus; test: Antianxiety activity was determined by measuring the antagonism of foot shock induced fighting (taming) in mice
Summary of the method: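 Male albino DS mice (20-24 g), oral dosing as arabic gum suspension. Paired mice under glass enclosure given foot shocks (5 Hz, 2 ms, DC 50 V); pairs with 15–20 fighting episodes in 3 min selected, five pairs per dose. Responses counted before and 60 min after dosing; ED50 = dose giving 50% inhibition, by regression analysis.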

Mus musculus [5] = organism: Mus musculus; test: Muscle relaxation was determined by using rotatory drum (rotarod) in mice, activity is expressed as ED50 values
Summary of the method: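 Male albino DS mice (20-24 g), groups of five, oral dosing in aqueous arabic gum. At 60 min placed on a 3 cm wooden rod turning at 5 rpm; animals falling off within 2 min counted. ED50 estimated by up and down method.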

Mus musculus [6] = organism: Mus musculus; test: Anticonvulsant activity was determined as the degree of protection against convulsions induced by pentylenetetrazole in mice
Summary of the method: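 Male albino DS mice (20-24 g), ten per group, dosed orally as arabic gum suspension. Challenged 60 min later with pentylenetetrazole 125 mg/kg sc; protection from convulsion and death scored over 2 h observation. ED50 (dose protecting 50%) estimated by probit method; 95% confidence limits given.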

SMILES	ED50 (Mus musculus [1]) [mg/kg]	ED50 (Mus musculus [2]) [mg/kg]	ED50 (Mus musculus [3]) [mg/kg]	ED50 (Mus musculus [4]) [mg/kg]	ED50 (Mus musculus [5]) [mg/kg]	ED50 (Mus musculus [6]) [mg/kg]
Cc1nnc(CNC(=O)CN)n1-c1ccc(Cl)cc1C(=O)c1ccccc1	4.25	0.94	0.72	3.02	3.94	0.38
Cc1nnc(CNC(=O)CN)n1-c1ccc(Cl)cc1C(=O)c1ccccc1F	1.52	0.16	0.25	0.28	1.84	0.09
NCC(=O)NCc1nncn1-c1ccc(Cl)cc1C(=O)c1ccccc1	31.7	1.66	1.97	5.71	11.8	1.37
Cc1nnc(CNC(=O)CN)n1-c1ccc(Cl)cc1C(=O)c1ccccc1Cl	0.31	0.62	0.27	0.58	2.09	0.26
Cc1nnc(CNC(=O)C(N)Cc2ccccc2)n1-c1ccc(Cl)cc1C(=O)c1ccccc1Cl (stereo not drawn)	0.38	0.23	1.52	0.55	1.83	0.31
NCC(=O)NCc1nnc(C2CC2)n1-c1ccc(Cl)cc1C(=O)c1ccccc1Cl	1.5	0.49	4.94	2.34	18.7	0.88
CN(C(=O)CNC(=O)CN)c1ccc(Cl)cc1C(=O)c1ccccc1	15.2	–	5.2	10.9	29.3	2.16
Cc1nnc2n1-c1ccc(Cl)cc1C(c1ccccc1)=NC2 [ALPRAZOLAM]	0.94	0.25	0.36	1.09	2.22	0.22
Clc1ccc2c(c1)C(c1ccccc1)=NCc1nncn1-2 [ESTAZOLAM]	3.09	6.22	2.32	2.62	5.44	0.52
CN(C(=O)CNC(=O)CN)c1ccc(Cl)cc1C(=O)c1ccccc1Cl [LORZAFONE ANHYDROUS]	1.4	2.59	0.8	3.2	–	0.56
Cc1nnc2n1-c1ccc(Cl)cc1C(c1ccccc1Cl)=NC2 [TRIAZOLAM]	0.054	–	0.18	0.4	0.83	0.039
